The source made the active and inactive calls. The calls are words filed in the database; no cut-off is given here.
Key:
[1] = biological target: T1, Monoacylglycerol lipase ABHD6 (Mus musculus, UniProt Q8R2Y0); assay: Inhibition of MB064 probe binding to ABHD6 in mouse brain membrane proteome preincubated for 30 mins followed by MB064 probe addition measured after 20 mins by gel-based competitive activity based protein profiling assay; format: cell membranes
T1 sequence (Q8R2Y0 whole entry): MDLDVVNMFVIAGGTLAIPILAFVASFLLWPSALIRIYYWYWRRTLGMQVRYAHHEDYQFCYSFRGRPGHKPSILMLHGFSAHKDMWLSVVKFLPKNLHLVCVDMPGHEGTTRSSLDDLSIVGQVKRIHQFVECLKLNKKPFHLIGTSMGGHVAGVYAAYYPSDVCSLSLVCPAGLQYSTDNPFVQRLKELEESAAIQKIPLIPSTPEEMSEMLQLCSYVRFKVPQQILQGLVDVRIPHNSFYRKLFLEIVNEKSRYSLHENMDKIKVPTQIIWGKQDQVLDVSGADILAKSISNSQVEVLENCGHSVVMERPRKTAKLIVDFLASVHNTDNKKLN
Outline: (§1)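 Mouse brain membrane proteome (2 mg/mL) preincubated with inhibitor or DMSO vehicle for 30 min at r.t., then labelled with MB064 at 250 nM final for 20 min at r.t. and quenched in Laemmli buffer. Fluorescent bands were quantified against vehicle set to 100%, and IC50 was taken from a variable-slope log(inhibitor) vs normalized response fit. n = 3.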

Mus musculus [2] = organism: Mus musculus; assay: Selectivity ratio of IC50 for ABHD6 in mouse brain membrane proteome to IC50 for DAGLalpha in mouse brain membrane proteome; format: cell membranes
Outline: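 Ratio of DAGLα and ABHD6 […] values, both from competitive gel ABPP in mouse brain membrane proteome. Inhibitor was preincubated 30 min at r.t., then MB064 (250 nM final) was added for 20 min. Band intensities were normalized to vehicle and fitted with a variable-slope curve. n = 3.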

[3] = biological target: T2, Diacylglycerol lipase-alpha (Mus musculus, UniProt Q6WQJ1); assay: (§2) Inhibition of MB064 probe binding to DAGLalpha in mouse brain membrane proteome preincubated for 30 mins followed by MB064 probe addition measured after 20 mins by gel-based competitive activity based protein profiling assay; format: cell membranes; outline: as §1
T2 sequence (Q6WQJ1 whole entry): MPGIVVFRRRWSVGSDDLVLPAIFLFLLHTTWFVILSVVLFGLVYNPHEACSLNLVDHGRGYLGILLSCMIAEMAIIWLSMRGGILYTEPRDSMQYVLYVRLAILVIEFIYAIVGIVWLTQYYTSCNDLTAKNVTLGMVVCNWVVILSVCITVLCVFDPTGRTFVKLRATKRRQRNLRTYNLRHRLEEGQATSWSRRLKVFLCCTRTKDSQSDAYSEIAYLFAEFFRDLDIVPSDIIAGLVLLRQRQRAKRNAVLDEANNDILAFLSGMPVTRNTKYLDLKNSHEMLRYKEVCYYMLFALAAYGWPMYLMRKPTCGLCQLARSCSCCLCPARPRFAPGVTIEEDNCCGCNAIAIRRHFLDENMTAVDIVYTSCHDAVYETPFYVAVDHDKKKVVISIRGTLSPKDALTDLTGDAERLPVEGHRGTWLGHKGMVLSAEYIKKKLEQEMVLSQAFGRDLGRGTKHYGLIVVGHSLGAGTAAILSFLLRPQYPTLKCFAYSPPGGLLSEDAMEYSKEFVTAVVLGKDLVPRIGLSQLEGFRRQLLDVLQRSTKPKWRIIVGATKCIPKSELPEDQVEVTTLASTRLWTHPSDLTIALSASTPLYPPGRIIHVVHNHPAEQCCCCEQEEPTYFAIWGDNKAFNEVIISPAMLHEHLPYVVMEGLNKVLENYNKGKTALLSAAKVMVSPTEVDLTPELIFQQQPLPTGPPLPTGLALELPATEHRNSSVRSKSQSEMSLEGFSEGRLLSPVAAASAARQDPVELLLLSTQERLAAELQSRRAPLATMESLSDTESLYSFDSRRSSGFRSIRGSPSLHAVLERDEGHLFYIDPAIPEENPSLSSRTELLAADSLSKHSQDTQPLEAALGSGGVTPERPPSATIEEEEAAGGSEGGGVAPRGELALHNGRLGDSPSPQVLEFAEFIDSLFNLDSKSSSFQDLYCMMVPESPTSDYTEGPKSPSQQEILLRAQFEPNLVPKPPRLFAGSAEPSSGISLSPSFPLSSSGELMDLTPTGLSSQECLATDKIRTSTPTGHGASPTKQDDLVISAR

[4] = biological target: T3, Diacylglycerol lipase-alpha (Mus musculus) (UniProt Q6WQJ1); assay: as §2; format: cell membranes; outline: as §1
T3 sequence (whole entry): T2 sequence (Q6WQJ1 whole entry)

Mus musculus [5] = assay: Reduction in carbohydrate oxidation in 18 hrs fasted C57Bl/6J mouse model of fasting-induced refeeding at 50 mg/kg, ip administered as single dose 30 mins prior to refeeding measured after 20 mins; format: functional, organism-based
Mus musculus [6] = assay: Increase in fat oxidation in 18 hrs fasted C57Bl/6J mouse model of fasting-induced refeeding at 50 mg/kg, ip administered as single dose 30 mins prior to refeeding measured after 20 mins; format: functional, organism-based
[7] = biological target: T4, Monoacylglycerol lipase ABHD6 (Homo sapiens, UniProt Q9BV23); assay: Inhibition of human ABHD6 using 2-AG as natural substrate by fluorescence based assay
T4 sequence (Q9BV23 whole entry): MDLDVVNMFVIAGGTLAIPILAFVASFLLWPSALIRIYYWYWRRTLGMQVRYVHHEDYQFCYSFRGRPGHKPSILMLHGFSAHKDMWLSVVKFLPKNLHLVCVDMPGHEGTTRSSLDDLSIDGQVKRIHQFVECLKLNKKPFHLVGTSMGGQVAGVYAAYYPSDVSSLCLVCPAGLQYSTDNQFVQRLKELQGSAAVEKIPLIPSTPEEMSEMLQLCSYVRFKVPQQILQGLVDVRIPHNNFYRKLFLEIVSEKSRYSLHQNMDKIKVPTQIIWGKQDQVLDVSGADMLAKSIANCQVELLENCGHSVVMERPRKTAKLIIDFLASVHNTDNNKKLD
Outline: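 Coupled fluorescence assay: 2-AG hydrolysis detected via glycerol kinase, glycerol-3-phosphate oxidase and HRP (0.2 U/mL each), 0.125 mM ATP and 10 µM Amplifu Red. Conditions: 25 µM 2-AG, 0.5% acetonitrile, 5% DMSO, ABHD6 membrane protein 40 µg/mL final. n = 4.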

Mus musculus [8] = assay: Ex vivo inhibition of FP-TAMRA probe binding to carboxylesterase in mouse liver at 3 to 50 mg/kg, ip after 4 hrs by gel-based competitive activity based protein profiling assay; format: functional, organism-based
Mus musculus [9] = assay: Inhibition of fasting-induced refeeding in 18 hrs fasted C57Bl/6J mouse at 50 mg/kg, ip administered as single dose 30 mins prior to refeeding measured up to 4 hrs; format: functional, organism-based
Mus musculus [10] = assay: Toxicity in 18 hrs fasted C57Bl/6J mouse model of fasting-induced refeeding assessed as effect on locomotor activity at 50 mg/kg, ip administered as single dose 30 mins prior to refeeding measured after 24 hrs; format: organism-based; conditions: in vivo

IC50 [1]: 79.4 nM | Ratio IC50 (Mus musculus [2]): 126 | IC50 [3]: 0.631 nM | inhibition [4]: Dose-dependent effect | IC50 [7]: 2.51 nM
Compound: C#CCO[C@@H]1CC[C@H](Cc2ccccc2)N(C(=O)n2ncc(C(O)(c3ccc(F)cc3)c3ccc(F)cc3)n2)C1
Activity (Mus musculus [5]): Active | Activity (Mus musculus [6]): Active | inhibition (Mus musculus [8]): Active | inhibition (Mus musculus [9]): Active | Activity (Mus musculus [10]): Non-Toxic

Reference: ChEMBL document CHEMBL3877306, “Triazole Ureas Act as Diacylglycerol Lipase Inhibitors and Prevent Fasting-Induced Refeeding” (J Med Chem, 2017)
